ChEMBL document CHEMBL4823270, “A first-in-class anticancer dual HDAC2/FAK inhibitors bearing hydroxamates/benzamides capped by pyridinyl-1,2,4-triazoles” (Eur J Med Chem, 2021)

Experiments:
[1] = tested on: CAKI-1; experiment: Antiproliferative activity against human CAKI-1 cells assessed as cell growth inhibition incubated for 24 hrs by MTT assay; type: functional, cell-based; conditions: CAKI-1, 24 h
[2] = tested on: KG-1; experiment: Growth inhibition of human KG-1 cells at 10 uM incubated for 24 hrs by MTT assay relative to control; type: functional; conditions: KG-1, 24 h
Method in brief: (§1)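 Cells seeded at 1 × 10^4 per well, cultured overnight, then exposed to 10 μM compound or DMSO (negative control) for 24 h. After a PBS wash, MTT (2 mg/ml) was added for 4 h at 37°C and formazan dissolved in DMSO. OD read at 570 nm. Growth inhibition = 1 − (OD treated/OD control); at least three independent experiments.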

[3] = tested on: A498; experiment: Antiproliferative activity against human A498 cells assessed as cell growth inhibition incubated for 24 hrs by MTT assay; type: functional, cell-based; conditions: A498, 24 h
[4] = tested on: K562; experiment: Growth inhibition of human K562 cells at 10 uM incubated for 24 hrs by MTT assay relative to control; type: functional; conditions: read-out: GI; method in brief: as §1
[5] = target: Histone deacetylase 2 (Homo sapiens, UniProt Q92769); experiment: Inhibition of human full-length recombinant HDAC2 preincubated for 5 mins followed by HDAC substrate addition and further incubated for 45 mins by fluorescence microplate reader assay
[6] = target: Focal adhesion kinase 1 (Homo sapiens, UniProt Q05397); experiment: Inhibition of FAK (unknown origin) by FRET-based Z'-Lyte assay
Method in brief: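 Recombinant FAK kinase activity measured with the FRET-based Z'-LYTE format; the same platform was used for a kinase panel (FAK, FLT, FRK, IGF-1R, BTK). IC50 values determined.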

[7] = target: Histone deacetylase 1 (Homo sapiens, UniProt Q13547); experiment: Inhibition of human full-length recombinant HDAC1 preincubated for 5 mins followed by HDAC substrate addition and further incubated for 45 mins by fluorescence microplate reader assay
[8] = tested on: HT-29; experiment: Growth inhibition of human HT-29 cells at 10 uM incubated for 24 hrs by MTT assay relative to control; type: functional; conditions: read-out: GI; method in brief: as §1
[9] = tested on: HCT-116; experiment: Growth inhibition of human HCT-116 cells at 10 uM incubated for 24 hrs by MTT assay relative to control; type: functional; conditions: read-out: GI; method in brief: as §1
[10] = target: T1, Histone deacetylase 8 (Homo sapiens, UniProt Q9BY41); experiment: Inhibition of human full-length recombinant C-terminal His-tagged HDAC8 expressed in baculovirus infected Sf9 insect cells preincubated for 5 mins followed by HDAC substrate addition and further incubated for 45 mins by fluorescence microplate reader assay
T1 sequence (Q9BY41 whole entry): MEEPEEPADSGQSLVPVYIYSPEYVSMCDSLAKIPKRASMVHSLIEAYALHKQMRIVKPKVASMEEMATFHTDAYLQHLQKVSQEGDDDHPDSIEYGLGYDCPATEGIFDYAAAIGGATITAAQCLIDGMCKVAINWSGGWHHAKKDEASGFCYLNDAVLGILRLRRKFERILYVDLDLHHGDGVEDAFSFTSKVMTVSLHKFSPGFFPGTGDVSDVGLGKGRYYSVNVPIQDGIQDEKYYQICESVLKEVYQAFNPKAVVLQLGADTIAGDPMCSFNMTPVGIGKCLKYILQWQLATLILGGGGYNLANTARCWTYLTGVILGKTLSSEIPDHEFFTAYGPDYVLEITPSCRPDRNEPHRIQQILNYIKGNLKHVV

[11] = tested on: A498; experiment: Growth inhibition of human A498 cells at 10 uM incubated for 24 hrs by MTT assay relative to control; type: functional; conditions: read-out: GI; method in brief: as §1
[12] = target: Histone deacetylase 3 (Homo sapiens, UniProt O15379); experiment: Inhibition of human full-length recombinant HDAC3 preincubated for 5 mins followed by HDAC substrate addition and further incubated for 45 mins by fluorescence microplate reader assay
[13] = target: T2, Protein deacetylase HDAC6 (Homo sapiens, UniProt Q9UBN7); experiment: Inhibition of human full-length recombinant HDAC6 preincubated for 5 mins followed by HDAC substrate addition and further incubated for 45 mins by fluorescence microplate reader assay
T2 sequence (Q9UBN7 whole entry): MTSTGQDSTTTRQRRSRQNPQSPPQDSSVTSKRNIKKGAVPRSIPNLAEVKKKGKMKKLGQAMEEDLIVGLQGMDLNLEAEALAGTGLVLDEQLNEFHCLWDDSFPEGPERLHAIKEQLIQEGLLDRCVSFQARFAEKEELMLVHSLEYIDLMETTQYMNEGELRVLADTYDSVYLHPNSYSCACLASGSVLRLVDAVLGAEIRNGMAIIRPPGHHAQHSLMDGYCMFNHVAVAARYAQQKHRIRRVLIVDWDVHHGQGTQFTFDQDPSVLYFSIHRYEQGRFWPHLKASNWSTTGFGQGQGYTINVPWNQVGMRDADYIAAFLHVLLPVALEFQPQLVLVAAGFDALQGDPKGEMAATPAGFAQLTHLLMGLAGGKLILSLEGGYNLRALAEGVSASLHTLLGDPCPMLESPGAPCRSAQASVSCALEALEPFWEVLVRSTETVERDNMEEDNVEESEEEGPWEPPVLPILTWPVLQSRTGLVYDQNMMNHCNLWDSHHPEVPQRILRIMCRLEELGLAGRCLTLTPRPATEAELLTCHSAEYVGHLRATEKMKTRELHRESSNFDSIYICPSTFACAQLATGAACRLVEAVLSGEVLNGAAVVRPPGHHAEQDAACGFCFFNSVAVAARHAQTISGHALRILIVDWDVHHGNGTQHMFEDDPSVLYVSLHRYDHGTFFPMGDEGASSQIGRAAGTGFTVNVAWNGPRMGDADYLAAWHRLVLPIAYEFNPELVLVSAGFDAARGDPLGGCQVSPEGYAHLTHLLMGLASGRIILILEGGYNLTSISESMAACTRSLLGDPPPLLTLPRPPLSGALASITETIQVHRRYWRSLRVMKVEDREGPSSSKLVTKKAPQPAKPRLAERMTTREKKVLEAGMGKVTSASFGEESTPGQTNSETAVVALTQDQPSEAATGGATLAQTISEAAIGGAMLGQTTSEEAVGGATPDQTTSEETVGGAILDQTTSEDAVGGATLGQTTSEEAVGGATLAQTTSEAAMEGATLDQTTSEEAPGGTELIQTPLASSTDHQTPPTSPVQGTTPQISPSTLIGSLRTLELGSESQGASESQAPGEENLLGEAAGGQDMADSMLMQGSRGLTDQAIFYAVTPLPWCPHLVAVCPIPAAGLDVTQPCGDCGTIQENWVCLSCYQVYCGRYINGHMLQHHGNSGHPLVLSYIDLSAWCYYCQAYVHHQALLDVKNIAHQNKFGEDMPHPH

[14] = tested on: CAKI-1; experiment: Growth inhibition of human CAKI-1 cells at 10 uM incubated for 24 hrs by MTT assay relative to control; type: functional; conditions: read-out: GI; method in brief: as §1

Histone deacetylase 3, sequence (O15379 whole entry): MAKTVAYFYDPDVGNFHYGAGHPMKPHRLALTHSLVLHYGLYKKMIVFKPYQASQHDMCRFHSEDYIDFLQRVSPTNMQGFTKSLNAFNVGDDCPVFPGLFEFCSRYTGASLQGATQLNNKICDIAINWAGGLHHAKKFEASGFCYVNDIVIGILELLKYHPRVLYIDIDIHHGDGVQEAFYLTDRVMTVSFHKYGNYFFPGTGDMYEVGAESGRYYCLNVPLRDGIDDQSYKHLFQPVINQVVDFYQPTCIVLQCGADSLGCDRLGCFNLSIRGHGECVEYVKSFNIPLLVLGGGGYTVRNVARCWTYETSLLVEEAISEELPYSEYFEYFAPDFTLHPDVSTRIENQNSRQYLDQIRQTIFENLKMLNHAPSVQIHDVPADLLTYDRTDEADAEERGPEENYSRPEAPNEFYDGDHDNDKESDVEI
Histone deacetylase 1, sequence (Q13547 whole entry): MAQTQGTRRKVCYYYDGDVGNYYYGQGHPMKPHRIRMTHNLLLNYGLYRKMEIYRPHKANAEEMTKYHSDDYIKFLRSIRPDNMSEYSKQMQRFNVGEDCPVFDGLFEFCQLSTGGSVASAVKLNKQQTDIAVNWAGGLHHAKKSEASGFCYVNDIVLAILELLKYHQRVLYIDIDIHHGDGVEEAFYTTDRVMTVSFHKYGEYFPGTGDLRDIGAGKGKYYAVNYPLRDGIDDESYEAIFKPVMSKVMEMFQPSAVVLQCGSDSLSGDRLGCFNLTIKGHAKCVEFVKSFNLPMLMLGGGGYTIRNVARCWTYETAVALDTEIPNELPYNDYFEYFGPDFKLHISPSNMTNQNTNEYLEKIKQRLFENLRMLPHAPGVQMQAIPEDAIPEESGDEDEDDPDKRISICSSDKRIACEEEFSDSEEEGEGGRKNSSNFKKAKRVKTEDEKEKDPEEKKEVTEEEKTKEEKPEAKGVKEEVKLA
Histone deacetylase 2, sequence (Q92769 whole entry): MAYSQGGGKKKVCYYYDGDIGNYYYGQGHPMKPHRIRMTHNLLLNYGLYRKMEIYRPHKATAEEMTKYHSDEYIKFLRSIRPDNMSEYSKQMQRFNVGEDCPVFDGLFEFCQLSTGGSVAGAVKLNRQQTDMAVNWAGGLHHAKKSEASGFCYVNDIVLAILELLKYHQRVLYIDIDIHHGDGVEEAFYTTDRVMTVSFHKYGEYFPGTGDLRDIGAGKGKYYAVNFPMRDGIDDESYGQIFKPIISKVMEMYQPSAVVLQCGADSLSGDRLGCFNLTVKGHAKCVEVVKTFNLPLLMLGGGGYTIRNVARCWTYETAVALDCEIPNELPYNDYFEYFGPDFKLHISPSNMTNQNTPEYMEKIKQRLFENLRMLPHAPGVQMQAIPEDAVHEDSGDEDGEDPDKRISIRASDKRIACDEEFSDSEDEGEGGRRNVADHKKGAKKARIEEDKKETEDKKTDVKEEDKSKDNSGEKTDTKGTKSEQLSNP
Focal adhesion kinase 1, sequence (Q05397 whole entry): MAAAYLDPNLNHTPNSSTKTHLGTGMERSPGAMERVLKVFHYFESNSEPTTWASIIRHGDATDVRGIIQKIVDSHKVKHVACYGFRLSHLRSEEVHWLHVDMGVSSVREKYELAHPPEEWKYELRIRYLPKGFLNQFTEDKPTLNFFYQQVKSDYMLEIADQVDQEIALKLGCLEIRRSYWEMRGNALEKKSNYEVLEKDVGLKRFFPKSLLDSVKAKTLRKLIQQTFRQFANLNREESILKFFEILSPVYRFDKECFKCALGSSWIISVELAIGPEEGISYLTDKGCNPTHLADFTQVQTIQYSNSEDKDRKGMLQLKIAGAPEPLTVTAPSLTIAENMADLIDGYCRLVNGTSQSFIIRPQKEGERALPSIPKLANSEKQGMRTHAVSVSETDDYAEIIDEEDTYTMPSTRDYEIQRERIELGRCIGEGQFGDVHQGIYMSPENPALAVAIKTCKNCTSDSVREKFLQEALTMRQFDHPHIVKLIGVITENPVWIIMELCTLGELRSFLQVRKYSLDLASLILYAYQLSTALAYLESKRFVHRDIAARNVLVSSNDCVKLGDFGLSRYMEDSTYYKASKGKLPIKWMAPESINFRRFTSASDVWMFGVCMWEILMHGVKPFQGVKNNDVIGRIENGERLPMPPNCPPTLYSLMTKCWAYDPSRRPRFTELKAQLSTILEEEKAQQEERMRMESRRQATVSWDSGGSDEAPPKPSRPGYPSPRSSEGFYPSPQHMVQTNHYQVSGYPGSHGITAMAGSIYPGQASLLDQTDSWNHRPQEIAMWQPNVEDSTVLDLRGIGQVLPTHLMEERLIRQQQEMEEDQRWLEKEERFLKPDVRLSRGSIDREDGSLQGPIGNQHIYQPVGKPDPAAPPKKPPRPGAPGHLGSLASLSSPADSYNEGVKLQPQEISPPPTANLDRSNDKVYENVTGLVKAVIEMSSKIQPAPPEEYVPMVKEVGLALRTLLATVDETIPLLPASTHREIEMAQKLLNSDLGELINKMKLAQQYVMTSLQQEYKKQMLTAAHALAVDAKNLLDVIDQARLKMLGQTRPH

Row | SMILES | IC50 [1] | inhibition in vitro at 10 µM [2] | IC50 [3] | inhibition of growth at 10 µM [4] | IC50 [5] | IC50 [6] | IC50 [7] | inhibition of growth at 10 µM [8] | inhibition of growth at 10 µM [9] | IC50 [10] | inhibition of growth at 10 µM [11] | IC50 [12] | IC50 [13] | inhibition of growth at 10 µM [14]
1 | O=C(CCCCCSc1nnc(-c2ccncc2)n1-c1ccccc1)NO | 92.4 µM | 11.2% | 174 µM | 8.34% | 32.4 µM | 0.425 µM | > 300 µM | 1.09% | 3.56% | > 300 µM | 4.36% | > 300 µM | 246 µM | 
2 | C=CCn1c(SCc2ccc(C(=O)NO)cc2)nnc1-c1ccncc1 | 9.56 µM | 62% | 13.2 µM | 36.1% | 11.2 µM | 0.0461 µM | 19.6 µM | 25.3% | 44.1% | 28.4 µM | 44.9% | 20.7 µM | 9.86 µM | 50.2%
3 | C=CCn1c(SCc2ccc(C(=O)Nc3ccccc3N)cc2)nnc1-c1ccncc1 | 1.6 µM | 87.5% | 1.42 µM | 90.1% | 1.28 µM | 0.0156 µM | 11.8 µM | 70.7% | 80.5% | 22.5 µM | 97.1% | 42.1 µM | 9.96 µM | 94.8%
4 | C=CCn1c(SCCCCCC(=O)O)nnc1-c1ccncc1 | 164 µM | 15.4% | 85.3 µM | 2.95% | 10.1 µM | 0.124 µM | 98.2 µM | 21.2% | 16.2% | > 300 µM | 11.4% | 246 µM | > 300 µM | 3.25%
5 | Nc1ccccc1NC(=O)c1ccc(CSc2nnc(-c3ccncc3)n2-c2ccccc2)cc1 | 8.35 µM | 47.3% | 6.19 µM | 19.6% | 8.39 µM | 0.0961 µM | 22.1 µM | 37.9% | 45.4% | 5.32 µM | 72.5% | 113 µM | 9.63 µM | 66.9%
6 | Cn1c(SCc2ccc(C(=O)NO)cc2)nnc1-c1ccncc1 | 11 µM | 72.1% | 20.9 µM | 16% | 4.35 µM | 0.0643 µM | 14.2 µM | 54% |  | 29.8 µM | 31.8% | 56.4 µM | 14.4 µM | 48.2%
7 | Cn1c(SCc2ccc(C(=O)Nc3ccccc3N)cc2)nnc1-c1ccncc1 | 6.97 µM | 24.1% | 9.34 µM | 54.1% | 13 µM | 0.0531 µM | 7.64 µM | 47.9% | 18% | 7.85 µM | 55.6% | 71.1 µM | 11 µM | 75.2%
8 | CCCC(CCC)C(=O)O [VALPROIC ACID] | 2830 µM |  | 2140 µM |  |  |  | 84.2 µM |  |  |  |  |  | 215 µM | 
9 | O=C(O)CCCCCSc1nnc(-c2ccncc2)n1-c1ccccc1 | 1.89 µM | 67.2% | 2.35 µM | 72.7% | 0.64 µM | 0.0361 µM | 8.95 µM | 80.5% | 78.5% | 11.1 µM | 89.3% | 21.1 µM | 10.9 µM | 94.8%
10 | CCn1c(SCc2ccc(C(=O)Nc3ccccc3N)cc2)nnc1-c1ccncc1 | 80.7 µM | 5.91% | 124 µM | 8.67% | 40.1 µM | 0.112 µM | > 300 µM | 1.22% | 1.85% | > 300 µM | 1.18% | > 300 µM | > 300 µM | 12.1%
11 | Cn1c(SCCCCCC(=O)Nc2ccccc2N)nnc1-c1ccncc1 | 9.87 µM | 63.1% | 13.4 µM | 44.9% | 14.4 µM | 0.0571 µM | 40.2 µM | 71.4% | 54.4% | 7.28 µM | 45.3% | 84.1 µM | 14.2 µM | 50.8%
12 | CCn1c(SCCCCCC(=O)NO)nnc1-c1ccncc1 | 112 µM | 17.3% | 149 µM | 4.09% | 28.9 µM | 0.124 µM | 76.3 µM | 9.15% | 21.4% | > 300 µM | 5.26% | > 300 µM | 270 µM | 2.06%
13 | CNC(=O)c1ccccc1Nc1nc(Nc2ccc(N3CCOCC3)cc2OC)ncc1Cl | 1.05 µM |  | 0.81 µM |  |  |  |  |  |  |  |  |  |  | 
14 | CCn1c(SCCCCCC(=O)O)nnc1-c1ccncc1 |  | 7.34% | 125 µM | 1.58% | 26.4 µM | 0.0762 µM | 184 µM | 9.34% | 2.15% | > 300 µM | 4.13% | 156 µM | > 300 µM | 1.06%
